Assay results: ChEMBL document CHEMBL3297735, “Optimization of troglitazone derivatives as potent anti-proliferative agents: towards more active and less toxic compounds” (Eur J Med Chem, 2014)

Legend:
Mus musculus [1] = experiment: Toxicity in BALBc/AnNHsd mouse assessed as mortality at 64.6 mg/kg, iv; type: organism-based; set-up: dose 64.6 mg/kg, route intravenous; settings: in vivo
Mus musculus [2] = experiment: Toxicity in BALBc/AnNHsd mouse assessed as behavioral changes at 34 mg/kg, iv; type: organism-based; set-up: dose 34 mg/kg, route intravenous; settings: in vivo
Summary of the method: (§1)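 Acute toxicity was assessed in female BALBc/AnNHsd mice after intravenous injection of compound in a solvent mixture, to estimate the maximum tolerated dose.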

Mus musculus [3] = experiment: Toxicity in BALBc/AnNHsd mouse assessed as change in body weight at 34 mg/kg, iv measured between day 1 and day 15 (reference value: 18 +/- 1 g); type: organism-based; set-up: dose 34 mg/kg, route intravenous; settings: in vivo; summary of the method: as §1
Mus musculus [4] = experiment: Toxicity in BALBc/AnNHsd mouse assessed as change in organ morphology at 34 mg/kg, iv; type: organism-based; set-up: dose 34 mg/kg, route intravenous; settings: in vivo; summary of the method: as §1
HCT-116 = experiment: Cytotoxicity against human HCT116 cells assessed as cell viability at 10 uM after 72 hrs by MTS assay in presence of 10% fetal calf serum relative to control; type: functional; settings: HCT-116, 72 h, read-out: Activity
MCF7 [5] = experiment: Cytotoxicity against human MCF7 cells assessed as cell viability at 10 uM after 72 hrs by MTS assay in presence of 10% fetal calf serum relative to control; type: functional; settings: MCF7, 72 h, read-out: Activity
Summary of the method: (§2)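 Cells were grown in RPMI with L-glutamine, 10% FCS, penicillin/streptomycin and fungizone at 37 °C under 5% CO2. Wells were seeded with 1900 cells for MCF-7 or 1300 cells for MDA-MB-231. After 24 h, compound was added from a 10 mM DMSO stock (final DMSO 1%) for 72 h, with DMSO-only controls. Viable cells were read by MTS at 490 nm and expressed as % of untreated. Mean ± SEM, N = 3.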

MDA-MB-231 [6] = experiment: Cytotoxicity against human MDA-MB-231 cells assessed as cell viability at 10 uM after 72 hrs by MTS assay in presence of 10% fetal calf serum relative to control; type: functional; settings: MDA-MB-231, 72 h, read-out: Activity; summary of the method: as §2
[7] = Cytotoxicity against human MDA435 cells assessed as cell viability at 10 uM after 72 hrs by MTS assay in presence of 10% fetal calf serum relative to control; type: functional; settings: MDA-MB-435, 72 h, read-out: Activity
[8] = Cytotoxicity against human MiaPaCa cells assessed as cell viability at 10 uM after 72 hrs by MTS assay in presence of 10% fetal calf serum relative to control; type: functional; settings: MIA PaCa-2, 72 h, read-out: Activity
HepG2 = experiment: Cytotoxicity against human HepG2 cells assessed as cell viability at 10 uM after 72 hrs by MTS assay in presence of 10% fetal calf serum relative to control; type: functional; settings: HepG2, 72 h, read-out: Activity
PC-3 = experiment: Cytotoxicity against human PC3 cells assessed as cell viability at 10 uM after 72 hrs by MTS assay in presence of 10% fetal calf serum relative to control; type: functional; settings: PC-3, 72 h, read-out: Activity
LNCaP = experiment: Cytotoxicity against human LNCAP cells assessed as cell viability at 10 uM after 72 hrs by MTS assay in presence of 10% fetal calf serum relative to control; type: functional; settings: read-out: Activity
[9] = Cytotoxicity against human hepatocytes assessed as cell viability at 100 uM after 90 mins by MTT assay relative to control; type: cell-based, Hepatocyte; settings: read-out: Activity
Summary of the method: (§3)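 Cryopreserved human hepatocytes were plated at 0.1 × 10⁶ cells/well and exposed to compound for 90 min. MTT was then added for 30 min at 37 °C, plates were centrifuged, and formazan was dissolved in DMSO. Absorbance was read at 595 nm. Surviving cells are expressed as % of non-treated cells ± SEM.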

[10] = Cytotoxicity against human hepatocytes assessed as cell viability at 200 uM after 90 mins by MTT assay relative to control; type: cell-based, Hepatocyte; settings: read-out: Activity; summary of the method: as §3
MCF7 [11] = experiment: Cytotoxicity against human MCF7 cells after 24 hrs by CellTiterGlo assay in presence of 1% fetal calf serum; type: functional, cell-based; settings: MCF7, 24 h
Summary of the method: (§4)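 MCF-7 was maintained in phenol red DMEM and MDA-MB-231 in L-15. Cells were seeded in 6-well plates at 8.10⁴ cells/well in medium with 10% FCS and 2 mM L-glutamine. Medium was then switched to 1% FCS with 2 mM L-glutamine for treatment, with 0.1% DMSO controls. Cells were washed, trypsinized and counted with CellTiter-Glo luminescence. Each treatment was run in triplicate, and IC50 was taken as the concentration halving viable cells.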

MDA-MB-231 [12] = experiment: Cytotoxicity against human MDA-MB-231 cells after 24 hrs by CellTiterGlo assay in presence of 1% fetal calf serum; type: functional, cell-based; settings: MDA-MB-231, 24 h; summary of the method: as §4
[13] = Acute toxicity in iv dosed BALBc/AnNHsd mouse; type: organism-based; settings: in vivo
Summary of the method: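 Acute toxicity run in female BALBc/AnNHsd mice given the compounds by intravenous injection. The read-out was the maximum tolerated dose (MTD). Compounds were dissolved in a mixture of solvents, and the top dose was capped by solubility in that mixture.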

[14] = Toxicity in BALBc/AnNHsd mouse assessed as mortality at 34 mg/kg, iv relative to control; type: organism-based; set-up: dose 34 mg/kg, route intravenous; settings: in vivo
Mus musculus [15] = experiment: Toxicity in BALBc/AnNHsd mouse assessed as mortality at 65.5 mg/kg, iv; type: organism-based; set-up: dose 65.5 mg/kg, route intravenous; settings: in vivo
Mus musculus [16] = experiment: Toxicity in BALBc/AnNHsd mouse assessed as behavioral changes at 65.5 mg/kg, iv; type: organism-based; set-up: dose 65.5 mg/kg, route intravenous; settings: in vivo
Mus musculus [17] = experiment: Toxicity in BALBc/AnNHsd mouse assessed as change in body weight at 65.5 mg/kg, iv measured on day 1 (reference value: 17.67 +/- 0.33 g); type: organism-based; set-up: dose 65.5 mg/kg, route intravenous; settings: in vivo; summary of the method: as §1
Mus musculus [18] = experiment: Toxicity in BALBc/AnNHsd mouse assessed as change in body weight at 65.5 mg/kg, iv measured on day 2 (reference value: 19 +/- 1 g); type: organism-based; set-up: dose 65.5 mg/kg, route intravenous; settings: in vivo; summary of the method: as §1
Mus musculus [19] = experiment: Toxicity in BALBc/AnNHsd mouse assessed as change in body weight at 65.5 mg/kg, iv measured on day 15 (reference value: 18.33 +/- 0.33 g); type: organism-based; set-up: dose 65.5 mg/kg, route intravenous; settings: in vivo; summary of the method: as §1
Mus musculus [20] = experiment: Toxicity in BALBc/AnNHsd mouse assessed as change in organ morphology at 65.5 mg/kg, iv; type: organism-based; set-up: dose 65.5 mg/kg, route intravenous; settings: in vivo

Row | SMILES | viability at 10 µM (HCT-116) [%] | viability at 10 µM (MCF7 [5]) [%] | viability at 10 µM (MDA-MB-231 [6]) [%] | viability at 10 µM [7] [%] | viability at 10 µM [8] [%] | viability at 10 µM (HepG2) [%] | viability at 10 µM (PC-3) [%] | viability at 10 µM (LNCaP) [%] | viability at 1.5 h, 100 µM [9] [%] | viability at 1.5 h, 200 µM [10] [%] | IC50 (MCF7 [11]) [µM] | IC50 (MDA-MB-231 [12]) [µM] | MTD [13] [mg/kg] | also measured
1 | Cc1c(C)c2c(c(C)c1CCCCCCN)CCC(C)(COc1ccc(/C=C3\SC(=O)NC3=O)cc1)O2.O=C(O)C(F)(F)F (racemic) | 6.9 | 2.7 | 7.6 | 35.2 | 5.9 | 12.9 | 60.1 | 46.8 | 83.2 | 79.9 | 3.6 | 1.5 | 34 | Activity (Mus musculus [1]): Toxic; Activity (Mus musculus [2]): Non-toxic; Activity (Mus musculus [3]): 21.5 g; Activity (Mus musculus [4]): Non-toxic
2 | Cc1c(C)c2c(c(C)c1O)CCC(C)(COc1ccc(/C=C3\SC(=O)NC3=O)cc1)O2 (stereo not drawn) | 88 | 84 | 69.3 | 73.1 | 95 | 82.3 | 83.1 | 85.4 | 62.8 | 43.1 |  |  | 34 | mortality [14]: > 50%
3 | Cc1c(C)c2c(c(C)c1CCCCCCN)CCC(C)(COc1ccc(/C=C3\SC(=O)N(C)C3=O)cc1)O2.O=C(O)C(F)(F)F (racemic) | 0 | 0 | 0 | 0 | 0 | 0 | 7.7 | 11.6 | 82.6 | 82.7 | 6.1 | 6.7 | 65.5 | Activity (Mus musculus [15]): Non-toxic; Activity (Mus musculus [16]): Non-toxic; Activity (Mus musculus [17]): 17.67 g; Activity (Mus musculus [18]): 19 g; Activity (Mus musculus [19]): 18.5 g; Activity (Mus musculus [20]): Non-toxic
